The source of these data is ChEMBL document CHEMBL4513216, “Probing the Open Global Health Chemical Diversity Library for Multistage-Active Starting Points for Next-Generation Antimalarials” (ACS Infect Dis, 2020).

The series can be described thus: Toxicity liver stage against HepG2, at 10uM. The series is classed as cell-based. More on the design: test concentration 10 uM, cell line HepG2-A16-CD81EGFP. The settings on record: human, HepG2-A16-CD81EGFP cells; read-out: INHIBITION
An outline of the steps: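 Uninfected HepG2-A16-CD81EGFP cells, 3 × 10^3 per well, 1536-well, plated on prespotted compound at 10 μM final, parasite-free screening media added to match infected plates; puromycin 10 μM positive, DMSO 0.5% negative; run in parallel with 48 h PbLuc assay at 37 °C, 5% CO2; viability by CellTiter-Glo luminescence, normalized to controls.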
As to `Cc1ccc(N2CCCC(N(C)Cc3c(C)noc3C)C2)nn1` (stereo unspecified), the cytotoxicity at 10 µM was -14%.

As for `Cc1cc(C)n(-c2cccc(C(=O)Nc3n[nH]c(C4CCCO4)n3)c2)n1` (stereo unspecified), the cytotoxicity at 10 µM is -4.44%.

For the compound `COc1ccccc1CCN1CCCC(CN(C)Cc2ccc(C)o2)C1` (stereo unspecified), the cytotoxicity at 10 µM was -0.813%.

Consider `CC(C)CSc1ccc(-n2cccn2)nn1`, for which the cytotoxicity at 10 µM was -218%.

Take `Cc1ccsc1C(=O)N1CCCN(Cc2cscn2)CC1`: the cytotoxicity at 10 µM is -12.4%.

Turning to `COCC(=O)N1CCC2(CC1)CN(c1ccccn1)CCO2`, the cytotoxicity at 10 µM was -71.2%.

For `O=S(=O)(c1ccccc1)N1CCCC1c1cc[nH]n1` (stereo unspecified), the cytotoxicity at 10 µM was -6.58%.

On to `CC(C)n1cnnc1SCCN(C)c1ccccc1`, for which the cytotoxicity at 10 µM came out at 2.96%.

With `O=C(COc1ccc2c(c1)CCCC2=O)NCc1ccco1`, the cytotoxicity at 10 µM stood at 3.39%.

Consider `COc1cc(C2c3c(n[nH]c3C)N=C3COC(=O)C32)cc2c1OCO2` (stereo unspecified), for which the cytotoxicity at 10 µM was 87.7%.

With `O=C(Cc1ccon1)N1CCN(c2ccc(F)cc2Cl)CC1`, the cytotoxicity at 10 µM came out at 1.02%.

Regarding `CC[C@@]1(O)CCN(C(=O)c2ccc(CN3CCCCCC3)cc2)C[C@H]1O`, the cytotoxicity at 10 µM was found to be 8.44%.

In the case of `CN(C)C(=O)[C@@H]1C[C@@H]2[C@@H](CCN2Cc2nccs2)O1`, the cytotoxicity at 10 µM was -1.42%.

For `CN(C)c1cc(C2CCCN(Cc3cnn(C)c3)C2)ccn1` (stereo unspecified), the cytotoxicity at 10 µM was -1.88%.

For `COc1ccc(S(=O)(=O)N2C[C@H](OC)[C@]3(CCCO3)C2)cc1`, the cytotoxicity at 10 µM came out at 1.64%.

As to `CC(NC(=O)Nc1ccc(F)c(F)c1)c1nc[nH]n1` (stereo unspecified), the cytotoxicity at 10 µM stood at 0.185%.

For `COC(=O)CC(c1ccc(O)c(Cl)c1)c1oc(C)cc(=O)c1O` (stereo unspecified), the cytotoxicity at 10 µM is -8.59%.

As to `O=C1CC2(CCCCN2C(=O)c2ccncc2)CN1CC1CC1` (stereo unspecified), the cytotoxicity at 10 µM came to 2.17%.

Take `C[C@@H]1CN(C(=O)NC2CC2)C[C@]12CCN(c1ccsc1)C2=O`: the cytotoxicity at 10 µM came out at 0.77%.

As to `O=C(c1cnccn1)N1CCN2C[C@H](OCc3ccccc3)C[C@H]2C1`, the cytotoxicity at 10 µM stood at 1.44%.

Consider `CN(C)CCn1c2c(ccc1=O)CCN(C(=O)c1cccs1)CC2`, for which the cytotoxicity at 10 µM was 0.0915%.

With `NC(=O)CN1CCC2(CC1)C[C@@H](O)[C@H](c1ccccc1)NC2=O`, the cytotoxicity at 10 µM is -23%.

For `Cc1cccc(C2(O)CCN(C(=O)c3ccc(N(C)C)cc3)CC2)c1C`, the cytotoxicity at 10 µM is -2.96%.

`CCN(c1ccc(C(=O)N2CCCCCC2)cc1)S(=O)(=O)CC`: the cytotoxicity at 10 µM is -2.25%.

On to `COc1ccc(CCN2CCOC(Cn3nc(C)nc3C)C2)cc1` (stereo unspecified), for which the cytotoxicity at 10 µM amounted to 2.29%.

As to `Cc1nc(C)n(CC2CCCN2Cc2cc(C)on2)n1` (stereo unspecified), the cytotoxicity at 10 µM stood at 4.04%.

Regarding `CC(C)Nc1nc2c(s1)C(=O)CN(CC1CC1)C2`, the cytotoxicity at 10 µM is -10.1%.

`CC(C)c1nnc(CN2CCN(CC(O)c3ccccc3)CC2)o1` (stereo unspecified): the cytotoxicity at 10 µM was -7.03%.

Take `O=C(CSCCN1CCOCC1)N1CCCCCC1`: the cytotoxicity at 10 µM stood at 10.4%.

In the case of `COc1ccc(CC(=O)Nc2c(C)nc(N3CCCC3)nc2C)cc1`, the cytotoxicity at 10 µM was 2.05%.

For `N#CC1(NC(=O)c2nccc3ccccc23)CCC1`, the cytotoxicity at 10 µM was 6.13%.

As to `CCN(CC)C(=O)c1nnsc1-c1ccc(C)cc1`, the cytotoxicity at 10 µM was found to be 3.14%.

Regarding `CCN1C(=O)[C@H]2CN(Cc3cccnc3)C[C@H]2C12CCN(C(C)=O)CC2`, the cytotoxicity at 10 µM is -1.8%.

For `Cc1cc(C)n(CCCN(C)c2cc(N(C)C)ncn2)n1`, the cytotoxicity at 10 µM is 3.85%.

Consider `CC(C)(C)c1cc(CN2CC[C@@H](NC(=O)c3cccnc3)[C@H](O)C2)n[nH]1`, for which the cytotoxicity at 10 µM was -13.2%.

`CCCc1nnc2sc(-c3cc(C(C)C)n[nH]3)nn12`: the cytotoxicity at 10 µM came out at 17.7%.

For the compound `CN(CCNC(=O)Nc1nccs1)Cc1ccc(F)cc1`, the cytotoxicity at 10 µM was -1.32%.

For `CCOc1ccc(CN(C)C(C)C(=O)Nc2cc(C)no2)cc1` (stereo unspecified), the cytotoxicity at 10 µM was 10.6%.

Regarding `Cc1cc(NCC(=O)N(C)Cc2cccs2)c(C(N)=O)cc1F`, the cytotoxicity at 10 µM came out at 0.83%.

As for `Nc1cc(CCC2CN(Cc3ccc(C(=O)O)cc3)CCO2)ccn1` (stereo unspecified), the cytotoxicity at 10 µM was determined as 6.98%.

In the case of `O=S1(=O)CCN(CCCc2ccc(Cl)cc2)CC1`, the cytotoxicity at 10 µM was determined as 1.91%.

Take `CCN1CCN(c2ccc(F)cc2C(C)NCc2noc(C)n2)CC1` (stereo unspecified): the cytotoxicity at 10 µM was found to be 1.8%.

As to `COc1cccc(NC(=O)Cn2cc(-c3ccccc3)ncc2=O)c1`, the cytotoxicity at 10 µM is -0.0638%.

With `Cc1ccccc1OCCCC(=O)N(C)CCC#N`, the cytotoxicity at 10 µM was 2.33%.

As for `COCCN1CCC12CCN(c1ncccn1)C2` (stereo unspecified), the cytotoxicity at 10 µM came to 9.76%.

On to `CO[C@H]1CCN(C2CCC2)[C@@H]2CN(Cc3ccncc3)C[C@H]12`, for which the cytotoxicity at 10 µM amounted to 8.13%.

In the case of `Cc1nc(C2CCCN(C(=O)c3ccc(Cl)cn3)C2)no1` (stereo unspecified), the cytotoxicity at 10 µM was -10.4%.

As for `Fc1cnc(N2CCO[C@H]3CN(CC4CCCCC4)C[C@H]32)nc1`, the cytotoxicity at 10 µM amounted to 6.61%.

As to `CO[C@H]1C[C@@H](O)C12CCN(C(=O)c1cccc(CCC(C)(C)O)c1)CC2`, the cytotoxicity at 10 µM came to 2.74%.

Take `CCOc1ccc(CN2CCc3nc4ccsc4c(=O)n3CC2)cc1`: the cytotoxicity at 10 µM was -6.74%.

With `COc1cc(-c2noc(C(CC(C)C)N3CCCCC3=O)n2)ccn1` (stereo unspecified), the cytotoxicity at 10 µM is -60.8%.

Regarding `OC(COCc1cccs1)Cn1cc(Cl)cn1` (stereo unspecified), the cytotoxicity at 10 µM is -0.574%.

Consider `COC(=O)c1cccc(C(=O)N(C)Cc2ccsc2)c1`, for which the cytotoxicity at 10 µM came to 10.7%.

Take `c1ncc2c(n1)CN(Cc1nc(-c3ccc4c(c3)OCO4)no1)CC2`: the cytotoxicity at 10 µM is -10.4%.

Take `Cc1cn(CC(=O)Nc2cc(C(C)(C)C)nn2C)cn1`: the cytotoxicity at 10 µM stood at 0.79%.

Consider `Cc1nc(C(C)C)ncc1C(=O)N1CCc2c(nc(N(C)C)[nH]c2=O)C1`, for which the cytotoxicity at 10 µM turned out to be 14.3%.

With `c1cc(-c2nnn3c2COC(CNCc2nccs2)C3)ccn1` (stereo unspecified), the cytotoxicity at 10 µM was 1.94%.

`CCn1ccnc1CN1CCN(CCOc2cccc(C#N)c2)CC1`: the cytotoxicity at 10 µM is -6.95%.

`CC(=O)N1CCO[C@@H]2CN(C(=O)NCc3ccccc3)CC[C@@H]2C1`: the cytotoxicity at 10 µM is -97.7%.

As for `N#Cc1ccc(CN2C(=O)c3ccccc3CS2(=O)=O)cc1`, the cytotoxicity at 10 µM is -4.17%.

`COCCn1cc(NCc2c[nH]nc2-c2ccc(OC)cc2)cn1`: the cytotoxicity at 10 µM stood at 6.05%.

On to `CCCS(=O)(=O)NC1CCN(c2cccc(F)c2C#N)CC1`, for which the cytotoxicity at 10 µM is -5.6%.

For `Cc1occc1C(=O)N1CC[C@H]2C[C@@H](c3nnc(C4CC4)o3)O[C@@H]2C1`, the cytotoxicity at 10 µM was -111%.

In the case of `O=C(c1ccoc1)N1CCCn2nnc(COCC3CC3)c2C1`, the cytotoxicity at 10 µM is -68.5%.

Consider `CC(C)(C)c1cnc(CN2CCCS2(=O)=O)o1`, for which the cytotoxicity at 10 µM amounted to 2.07%.

For `O=C1CNc2ncnc(Nc3cnn(Cc4cccc(F)c4)c3)c2N1`, the cytotoxicity at 10 µM came out at 4.67%.

Consider `CN(C)C(=O)[C@@H]1C[C@@H]2CCN(Cc3nccs3)C[C@@H]2O1`, for which the cytotoxicity at 10 µM was found to be 2.67%.

Consider `O=C1NC[C@@]2(C(=O)O)CN(Cc3ccc(Oc4ccccc4)cc3)C[C@@H]12`, for which the cytotoxicity at 10 µM is -8.39%.

With `Cc1ccc(-c2nc(CN3CCCC(Cn4cncn4)C3)no2)cc1` (stereo unspecified), the cytotoxicity at 10 µM was -4.86%.

Consider `Cc1nc(CN2CCCC(N(C)c3ccc(C#N)cn3)C2)no1` (stereo unspecified), for which the cytotoxicity at 10 µM was -6.76%.

As to `O=C(NCC1CCOCC1)[C@H]1C[C@@H]2CCN(Cc3ccncc3)C[C@@H]2O1`, the cytotoxicity at 10 µM was -14.1%.

In the case of `Cc1nnc2n1CC(CNCc1nc(-c3cccs3)no1)CC2` (stereo unspecified), the cytotoxicity at 10 µM was determined as 10.1%.

For `CN(C)CCO[C@H]1CN(Cc2ccco2)[C@@H]2COC[C@H]12`, the cytotoxicity at 10 µM was -98.2%.

As to `Cc1[nH]nc2ncc(C(=O)N3CCN(CC(C)O)CC3)cc12` (stereo unspecified), the cytotoxicity at 10 µM was -1.73%.

For `Cc1csc(N2CCCN(C(=O)CCN3CCCC3=O)CC2)n1`, the cytotoxicity at 10 µM is 24.3%.

On to `Cc1ccc(CNC(=O)C2=NOC3(CCCNC3)C2)cc1` (stereo unspecified), for which the cytotoxicity at 10 µM came out at 1.33%.

Consider `Cn1cc(CN2CCCC(O)C2)c(-c2ccccc2F)n1` (stereo unspecified), for which the cytotoxicity at 10 µM was -2.31%.

`Cc1nc(C)n(CC2CCCN2CCC(=O)N2CCCCC2)n1` (stereo unspecified): the cytotoxicity at 10 µM is -2.67%.

For the compound `Cc1cc(NCc2ccc(O)cc2)n2nc(C)cc2n1`, the cytotoxicity at 10 µM is -0.881%.

In the case of `CCn1c(C)nnc1SCCNC(=O)Cn1cnc2ccccc2c1=O`, the cytotoxicity at 10 µM was found to be 8.28%.

On to `CC1(C)COCCN1C(=O)CCc1nc(-c2ccccn2)no1`, for which the cytotoxicity at 10 µM is -4.59%.

Regarding `Cc1cccc2ncnc(N3CCOC(C)C3)c12` (stereo unspecified), the cytotoxicity at 10 µM is 0.00648%.

For `Cc1csc(C2CCCCN2C(=O)CCCn2cncn2)n1` (stereo unspecified), the cytotoxicity at 10 µM is -8.23%.

Turning to `O=C1CCC2(CCN(c3cccc(C(F)(F)F)n3)CC2)CN1CCO`, the cytotoxicity at 10 µM is -18.2%.

For `CCCn1ncc2c(C(=O)NC(C)Cn3cccn3)cc(C3CC3)nc21` (stereo unspecified), the cytotoxicity at 10 µM was -8.97%.

For `CC(C)(C)NS(=O)(=O)c1ccccc1CNCc1cccc(O)c1`, the cytotoxicity at 10 µM is -7.43%.

For the compound `COc1cccc(-c2cnc(C3CCNCC3)cn2)c1`, the cytotoxicity at 10 µM was -30.4%.

Take `Cc1nc(CCC(N)=O)cc(C2CCCCN2S(C)(=O)=O)n1` (stereo unspecified): the cytotoxicity at 10 µM is -13%.

Take `CC(Nc1cccc2c1OCCO2)C(=O)Nc1ccc(S(N)(=O)=O)cc1` (stereo unspecified): the cytotoxicity at 10 µM was -3.93%.

Consider `CCc1nnc(SC2CCN(c3ccccc3F)C2=O)n1C` (stereo unspecified), for which the cytotoxicity at 10 µM stood at 1.77%.

Regarding `Cc1ccc(-c2noc([C@@H]3C[C@H](NC(=O)NC(C)C)CN3C)n2)cc1`, the cytotoxicity at 10 µM turned out to be 3.31%.

Turning to `Fc1ccccc1CN1C[C@@H](OCc2ccncc2)[C@H]2OCCC[C@H]21`, the cytotoxicity at 10 µM was -4.81%.

For the compound `COCc1nc(CN2CCC3(CCCO3)CCC2=O)no1` (stereo unspecified), the cytotoxicity at 10 µM was -10.3%.

Regarding `Cc1nc(CN2CCC(N(C)Cc3nnc(C4CC4)n3C)C2)oc1C` (stereo unspecified), the cytotoxicity at 10 µM is -16.1%.

Turning to `Cc1cnc(N2CCCOC(CN3CCCCC3)C2)nc1` (stereo unspecified), the cytotoxicity at 10 µM is -3.54%.

As to `O=C(NCCn1ccnc1)N1CCN(Cc2ccsc2)CC1`, the cytotoxicity at 10 µM was -15.3%.
